# Assay results as given in article PMC7502546 (ACS chemical biology, 2020).
# Where two headings read alike, the source gives them in different places.
# What was measured:
# [1] = target: CaV1.3 LTCCs (Rattus norvegicus, UniProt P27732); test: Equilibrium binding / displacement of 3H2-SKP004D11 in HEK293 membranes
# Summary of the method: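 Membranes came from HEK-293 cells stably expressing CaV1.3 α1D/β3/α2δ-1. They were washed in 40 mM HEPES, 100 mM NaCl, pH 8.0, homogenized on ice, and pelleted three times at 100,000 × g, 4 °C. Each reaction held 3.0 nM tritiated pyrimidinetrione ligand, 0.1–0.4 mg/mL protein, and unlabeled competitor, incubated 90 min at room temperature. Samples were filtered on GF/C and scintillation counted. Nonspecific binding used a saturating cold ligand. Ki came from a Langmuir fit plus Cheng-Prusoff; Kd came from a Scatchard plot (n = 4).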
# [2] = tested on: CaV1.3 channels over CaV1.2 channels; settings: cited from earlier work
# [3] = tested on: CaV1.3-M1078V; test: Whole-cell patch clamp, CaV1.3-M1078V channels; format: cell-based, rat; settings: for percent inhibition of evoked currents (median): CaV1.3-M1078V
# Summary of the method: (§1)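 Rat α1D (wild type or point mutants made by site-directed mutagenesis, sequence-verified) was transiently co-transfected with CaVβ3 and CaVα2δ-1 at 1:1:1 into tsA201 cells, with 1/40 (w/w) GFP. GFP-positive cells were whole-cell clamped 48 h later at 22–25 °C. External solution held 10 mM BaCl2 (pH 7.4); internal was NMG-based with 5 mM BAPTA. DMSO stocks were diluted into barium solution and perfused. Median percent inhibition was reported.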
# [4] = tested on: SN dopaminergic neurons; test: mito-roGFP mitochondrial oxidant stress in ex vivo brain slices; format: cell-based, mouse
# [5] = target: CaV1.2-V1063I (Oryctolagus cuniculus, UniProt P15381, V1063I); test: Whole-cell patch clamp, CaV1.2-V1063I channels; format: cell-based, rabbit; settings: read-out: percent inhibition of evoked currents (median)
# [6] = target: CaV1.3-M1078L (Rattus norvegicus, UniProt P27732, M1078L); test: Whole-cell patch clamp, CaV1.3-M1078L channels; format: cell-based; settings: read-out: percent inhibition of evoked currents (median)
# Summary of the method: as §1
# [7] = tested on: SN dopaminergic neuron from an adult Cav1.3-KO mouse; test: Voltage clamp of SN dopaminergic neurons from Cav1.3-KO mouse; format: cell-based; settings: cp-PYT 50 μM; CaV1.3 knockout mouse
# Summary of the method: (§2)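 SN dopaminergic neurons were acutely isolated from brain slices of young adult (P25) wild-type or CaV1.3 ([…]) knockout mice. Whole-cell voltage clamp used Ba2+ as charge carrier, with voltage ramps from −70 mV to +30 mV. Test compound was applied at 5 μM and 50 μM on wild-type cells and 50 μM on knockout cells. Maximum calcium permeability was compared by Mann-Whitney test.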
# [8] = tested on: CaV1.3; format: cell-based, rat; settings: for percent inhibition of evoked currents (median): wild-type CaV1.3, step −80 mV to 0 mV; for percentage inhibition of CaV1.3 peak currents (median): test step to 0 mV
# Summary of the method: as §1
# [9] = target: CaV1.2-V1063M (Oryctolagus cuniculus, UniProt P15381, V1063M); test: Whole-cell patch clamp, CaV1.2-V1063M channels; format: cell-based, rabbit; settings: read-out: percent inhibition of evoked currents (median)
# [10] = target: CaV1.2-V1063M+I1183V (Oryctolagus cuniculus, UniProt P15381, I1183V/V1063M); test: Whole-cell patch clamp, CaV1.2-V1063M+I1183V channels; format: cell-based, rabbit; settings: read-out: percent inhibition of evoked currents
# [11] = target: CaV1.2-I1183V (Oryctolagus cuniculus, UniProt P15381, I1183V); test: Whole-cell patch clamp, CaV1.2-I1183V channels; format: cell-based, rabbit; settings: read-out: percent inhibition of evoked currents
# CaV1.2-I1183V, sequence (P15381 whole entry I1183V): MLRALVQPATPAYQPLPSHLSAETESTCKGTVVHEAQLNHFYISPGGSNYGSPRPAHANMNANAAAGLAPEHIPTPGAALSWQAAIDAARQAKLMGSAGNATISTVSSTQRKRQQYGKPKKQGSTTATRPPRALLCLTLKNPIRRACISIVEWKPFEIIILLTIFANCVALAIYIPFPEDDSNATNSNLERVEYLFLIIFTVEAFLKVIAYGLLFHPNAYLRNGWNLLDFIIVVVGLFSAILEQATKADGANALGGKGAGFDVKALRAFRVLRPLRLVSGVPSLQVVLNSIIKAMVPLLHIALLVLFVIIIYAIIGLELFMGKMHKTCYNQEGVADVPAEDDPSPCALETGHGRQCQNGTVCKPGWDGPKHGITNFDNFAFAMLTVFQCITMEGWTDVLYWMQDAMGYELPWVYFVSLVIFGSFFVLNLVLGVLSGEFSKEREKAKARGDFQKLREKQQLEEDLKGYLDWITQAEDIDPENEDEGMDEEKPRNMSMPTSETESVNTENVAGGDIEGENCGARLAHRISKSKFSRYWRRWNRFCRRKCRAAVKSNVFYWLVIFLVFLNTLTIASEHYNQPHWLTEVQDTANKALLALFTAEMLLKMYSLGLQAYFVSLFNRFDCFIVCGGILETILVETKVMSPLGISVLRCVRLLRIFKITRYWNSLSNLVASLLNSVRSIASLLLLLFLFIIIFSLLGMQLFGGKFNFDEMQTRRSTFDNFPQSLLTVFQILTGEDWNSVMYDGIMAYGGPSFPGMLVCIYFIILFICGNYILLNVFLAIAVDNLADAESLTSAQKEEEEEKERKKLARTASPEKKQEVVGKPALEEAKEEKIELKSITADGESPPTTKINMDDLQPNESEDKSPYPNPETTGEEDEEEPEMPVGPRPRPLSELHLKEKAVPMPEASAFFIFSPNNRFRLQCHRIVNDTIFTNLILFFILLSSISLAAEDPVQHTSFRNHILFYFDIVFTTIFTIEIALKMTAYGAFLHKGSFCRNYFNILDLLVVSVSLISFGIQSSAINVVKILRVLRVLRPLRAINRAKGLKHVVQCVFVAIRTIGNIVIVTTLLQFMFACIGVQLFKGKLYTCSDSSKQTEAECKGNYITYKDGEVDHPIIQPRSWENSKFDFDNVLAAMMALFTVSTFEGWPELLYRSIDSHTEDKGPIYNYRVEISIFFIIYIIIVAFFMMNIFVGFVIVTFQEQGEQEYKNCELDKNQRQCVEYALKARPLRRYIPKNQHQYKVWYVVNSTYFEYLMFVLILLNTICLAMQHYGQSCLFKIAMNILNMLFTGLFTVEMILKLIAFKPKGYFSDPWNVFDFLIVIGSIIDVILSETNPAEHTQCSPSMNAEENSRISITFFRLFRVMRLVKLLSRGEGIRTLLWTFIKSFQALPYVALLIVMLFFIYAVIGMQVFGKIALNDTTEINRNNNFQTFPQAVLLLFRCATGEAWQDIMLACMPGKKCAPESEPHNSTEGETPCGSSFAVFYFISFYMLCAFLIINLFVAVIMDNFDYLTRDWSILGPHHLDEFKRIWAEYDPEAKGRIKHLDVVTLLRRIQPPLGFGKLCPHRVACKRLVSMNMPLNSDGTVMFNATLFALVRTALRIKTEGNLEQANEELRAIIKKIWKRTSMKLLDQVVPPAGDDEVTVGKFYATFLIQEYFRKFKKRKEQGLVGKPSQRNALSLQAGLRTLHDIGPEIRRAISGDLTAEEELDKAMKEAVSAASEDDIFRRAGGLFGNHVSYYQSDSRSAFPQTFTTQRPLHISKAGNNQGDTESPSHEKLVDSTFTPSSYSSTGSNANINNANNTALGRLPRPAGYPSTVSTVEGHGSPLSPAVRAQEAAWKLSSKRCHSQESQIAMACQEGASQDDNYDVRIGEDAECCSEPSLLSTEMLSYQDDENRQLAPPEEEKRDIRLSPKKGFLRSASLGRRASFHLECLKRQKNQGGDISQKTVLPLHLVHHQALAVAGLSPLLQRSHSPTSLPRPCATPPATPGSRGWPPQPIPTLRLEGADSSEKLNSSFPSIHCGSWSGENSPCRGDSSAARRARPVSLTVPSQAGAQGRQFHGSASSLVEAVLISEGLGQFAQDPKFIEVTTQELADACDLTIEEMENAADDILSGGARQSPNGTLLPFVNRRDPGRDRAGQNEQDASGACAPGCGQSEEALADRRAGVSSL
# CaV1.2-I1183V, sequence (P54287 whole entry partner): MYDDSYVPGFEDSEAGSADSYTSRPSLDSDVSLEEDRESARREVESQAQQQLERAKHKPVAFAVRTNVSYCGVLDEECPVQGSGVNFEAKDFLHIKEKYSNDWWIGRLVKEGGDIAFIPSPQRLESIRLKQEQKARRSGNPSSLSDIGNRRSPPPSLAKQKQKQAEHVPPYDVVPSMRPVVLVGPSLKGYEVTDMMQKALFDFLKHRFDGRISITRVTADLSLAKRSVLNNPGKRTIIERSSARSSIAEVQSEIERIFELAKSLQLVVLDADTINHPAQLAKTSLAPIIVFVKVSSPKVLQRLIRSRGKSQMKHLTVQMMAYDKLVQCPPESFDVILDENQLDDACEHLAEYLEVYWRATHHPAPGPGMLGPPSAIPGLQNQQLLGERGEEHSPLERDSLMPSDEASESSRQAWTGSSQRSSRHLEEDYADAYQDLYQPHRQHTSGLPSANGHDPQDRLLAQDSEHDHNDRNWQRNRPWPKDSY
# CaV1.2-I1183V, sequence (P54290 25-944 partner limits assumed): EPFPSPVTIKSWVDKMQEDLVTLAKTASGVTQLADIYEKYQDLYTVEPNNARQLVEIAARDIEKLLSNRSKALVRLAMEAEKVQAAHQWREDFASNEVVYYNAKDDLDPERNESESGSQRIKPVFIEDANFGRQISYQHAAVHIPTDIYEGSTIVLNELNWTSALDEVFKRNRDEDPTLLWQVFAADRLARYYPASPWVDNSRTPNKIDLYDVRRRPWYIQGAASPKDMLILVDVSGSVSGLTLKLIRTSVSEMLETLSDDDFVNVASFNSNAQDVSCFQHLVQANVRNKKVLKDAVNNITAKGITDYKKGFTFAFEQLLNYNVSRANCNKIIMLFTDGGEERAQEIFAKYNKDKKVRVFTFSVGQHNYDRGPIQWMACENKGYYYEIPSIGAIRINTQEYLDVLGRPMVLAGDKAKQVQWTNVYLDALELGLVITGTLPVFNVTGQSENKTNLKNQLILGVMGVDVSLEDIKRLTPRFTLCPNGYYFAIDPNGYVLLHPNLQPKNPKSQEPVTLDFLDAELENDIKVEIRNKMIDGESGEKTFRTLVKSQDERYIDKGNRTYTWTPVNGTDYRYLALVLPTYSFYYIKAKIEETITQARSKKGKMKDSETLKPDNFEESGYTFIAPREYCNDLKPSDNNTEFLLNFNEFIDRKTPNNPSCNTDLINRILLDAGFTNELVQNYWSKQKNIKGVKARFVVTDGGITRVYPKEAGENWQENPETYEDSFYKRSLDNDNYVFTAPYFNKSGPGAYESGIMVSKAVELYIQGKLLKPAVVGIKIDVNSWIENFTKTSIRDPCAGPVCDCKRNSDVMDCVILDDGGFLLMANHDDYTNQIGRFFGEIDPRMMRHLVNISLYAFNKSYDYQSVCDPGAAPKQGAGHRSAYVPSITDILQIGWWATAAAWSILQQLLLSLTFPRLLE
# CaV1.2-I1183V, sequence (P54290 945-1091 partner limits assumed): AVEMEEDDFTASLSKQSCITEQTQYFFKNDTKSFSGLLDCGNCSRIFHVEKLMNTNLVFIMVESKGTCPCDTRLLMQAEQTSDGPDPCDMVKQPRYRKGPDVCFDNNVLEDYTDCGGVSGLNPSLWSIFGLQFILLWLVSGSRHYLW
# [12] = target: CaV1.2-V1063K (Oryctolagus cuniculus, UniProt P15381, V1063K); test: Whole-cell patch clamp, CaV1.2-V1063K channels; format: cell-based, rabbit
# [13] = tested on: CaV1.3 channels; settings: magnitude and selectivity dependent on auxiliary β subunit; cited from earlier work
# [14] = target: CaV1.3-M1078K (Rattus norvegicus, UniProt P27732, M1078K); test: Whole-cell patch clamp, CaV1.3-M1078K channels; format: cell-based; settings: read-out: percent inhibition of evoked currents (median)
# Summary of the method: as §1
# [15] = rodents; cited from earlier work
# [16] = tested on: SN dopaminergic neurons; format: cell-based, mice; settings: cp-PYT 50 μM; ex vivo brain slice
# Summary of the method: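 Ex vivo brain slices from young adult mice were used. SN dopaminergic neurons were whole-cell patched and filled through the pipette with Alexa568 (20 μM) and Fluo-4 (200 μM). Two-photon laser scanning microscopy imaged Ca2+ along a dendrite while somatic voltage was recorded, before and after test compound application. Fluo-4 fluorescence was normalized to baseline (F0).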
# [17] = tested on: Cav1.3 calcium channels in adult SN dopaminergic (DA) neurons; test: Voltage clamp of acutely isolated SN dopaminergic neurons from WT mice; format: cell-based
# Summary of the method: as §2
# [18] = tested on: CaV1.3-M1078I; test: Whole-cell patch clamp, CaV1.3-M1078I channels; format: cell-based, rat
# Summary of the method: as §1
# [19] = target: CaV1.2-V1063L (Oryctolagus cuniculus, UniProt P15381, V1063L); test: Whole-cell patch clamp, CaV1.2-V1063L channels; format: cell-based, rabbit; settings: read-out: percent inhibition of evoked currents (median)
# CaV1.2-V1063L, sequence (P15381 whole entry V1063L): as the sequence (P15381 whole entry I1183V) above, with V1063L, V1183I counted along it
# CaV1.2-V1063L, sequence (P54287 whole entry partner): as the sequence (P54287 whole entry partner) above
# CaV1.2-V1063L, sequence (P54290 25-944 partner limits assumed): as the sequence (P54290 25-944 partner limits assumed) above
# CaV1.2-V1063L, sequence (P54290 945-1091 partner limits assumed): as the sequence (P54290 945-1091 partner limits assumed) above
# [20] = target: CaV1.2 (wild-type) (Oryctolagus cuniculus, UniProt P15381); test: Whole-cell patch clamp, wild-type CaV1.2 channels; format: cell-based, rabbit; settings: rabbit, pH 7.4
# [21] = target: CaV1.3-V1198I (Rattus norvegicus, UniProt P27732, V1198I); test: Whole-cell patch clamp, CaV1.3-V1198I channels; format: cell-based; settings: read-out: percent inhibition of evoked currents
# Summary of the method: as §1
# [22] = tested on: CaV1.3-T1081Y; test: Whole-cell patch clamp, CaV1.3-T1081Y channels; format: cell-based, rat
# Summary of the method: as §1
# [23] = tested on: CaV1.3 channels; settings: micromolar concentrations; cited from earlier work
# [24] = target: CaV1.2 (Oryctolagus cuniculus, UniProt P15381); test: Whole-cell patch clamp, wild-type CaV1.2 channels; format: cell-based, rabbit; settings: read-out: percent inhibition of evoked currents (median)
# CaV1.3 LTCCs, sequence (P27732 921-1530 limits assumed): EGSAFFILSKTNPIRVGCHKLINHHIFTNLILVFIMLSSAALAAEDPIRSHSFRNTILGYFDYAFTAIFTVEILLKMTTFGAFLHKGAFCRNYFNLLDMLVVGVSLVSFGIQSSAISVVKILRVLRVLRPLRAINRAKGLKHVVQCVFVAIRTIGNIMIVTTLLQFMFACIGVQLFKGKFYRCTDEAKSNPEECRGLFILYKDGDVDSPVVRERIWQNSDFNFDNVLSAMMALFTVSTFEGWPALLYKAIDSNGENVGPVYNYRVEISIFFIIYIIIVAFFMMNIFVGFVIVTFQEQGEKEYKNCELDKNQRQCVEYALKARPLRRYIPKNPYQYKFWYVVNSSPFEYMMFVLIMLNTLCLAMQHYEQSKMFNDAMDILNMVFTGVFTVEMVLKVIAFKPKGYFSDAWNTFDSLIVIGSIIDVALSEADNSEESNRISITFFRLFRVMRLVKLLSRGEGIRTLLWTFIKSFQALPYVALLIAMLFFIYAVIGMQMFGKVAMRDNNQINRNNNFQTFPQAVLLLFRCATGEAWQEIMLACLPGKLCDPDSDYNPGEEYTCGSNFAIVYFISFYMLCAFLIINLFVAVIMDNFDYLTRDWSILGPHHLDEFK
smiles,measurement,setting,value
"O=C1CC(=O)N(C2CCCC2)C(=O)N1CCc1cccc(Cl)c1 [cp-PYT, 1-(3-chlorophenethyl)-3-cyclopentylpyrimidine-2,4,6-trione]",displacement of tritiated D11 binding,[1]; equilibrium membrane binding,displaced
same,selectivity for inhibition of CaV1.3 channels over CaV1.2 channels,[2],highly selective
same,percent inhibition of evoked currents (median),[3]; 100 μM cp-PYT,4%
same,tail currents in M1078V mutant channels,[3]; cp-PYT (100 μM) in text,slowing of tail currents persisted
same,mitochondrial oxidant stress,[4]; cp-PYT 50 μM bath application,significantly diminished
same,inhibition at 100 µM,[5],48%
same,inhibition at 100 µM,[6],31%
same,effect on whole cell Ba2+ currents,[7],no effect
same,percent inhibition of evoked currents (median),[8]; 100 μM cp-PYT,60%
same,percentage inhibition of CaV1.3 peak currents (median),"[8]; cp-PYT 10 μM, VH −50 mV",46%
same,percentage inhibition of CaV1.3 peak currents (median),"[8]; cp-PYT 10 μM, VH −80 mV",26%
same,tail current kinetics / channel deactivation rates,"[8]; cp-PYT 10 μM, step back to −80 mV",did not alter
same,tail current kinetics,"[8]; cp-PYT 50 μM, step back to −80 mV",slowed
same,inhibition at 100 µM,[9],47%
same,inhibition at 100 µM,[10],32%
same,inhibition at 100 µM,[11],12%
same,inhibition at 100 µM,[12]; read-out: percent inhibition of evoked currents,40%
same,inhibition of CaV1.3 channels,[13],did inhibit
same,inhibition at 100 µM,[14],58%
same,reinstatement of alcohol- and cocaine-seeking,[15],disrupt
same,dendritic Ca2+ oscillations,[16],significantly reduced
same,effect on pacemaking,[16],no effect
same,inhibition of whole cell Ba2+ currents,"[17]; cp-PYT 5 μM, voltage ramps −70 mV to +30 mV, WT mice",modest inhibition
same,inhibition of whole cell Ba2+ currents,"[17]; cp-PYT 50 μM, WT mouse",inhibition
same,percent inhibition of evoked currents (median),[18]; 100 μM cp-PYT,37%
same,inhibition at 100 µM,[19],35%
same,inhibition at 100 µM,[20],21%
same,inhibition at 100 µM,[21],45%
same,percent inhibition of evoked currents (median),[22]; 100 μM cp-PYT,2%
same,deactivation of tail currents,[23],slowed
"COC(=O)C1=C(C)NC(C)=C(C(=O)OC(C)C)C1c1cccc2nonc12 (centres unmarked) [isradipine, reference compound]",Ki,[1],68 nM
same,fraction of 3H2-D11 binding not displaced,[1]; displacement by isradipine,~ 20%
same,percent inhibition of evoked currents (median),[3]; 5 μM isradipine,78%
same,mitochondrial oxidant stress,[4]; isradipine 1 μM,diminished
same,inhibition at 5 µM,[5],91%
same,inhibition at 5 µM,[6],69%
same,percent inhibition of evoked currents (median),[8]; 5 μM isradipine,90%
same,percentage inhibition of CaV1.3 peak currents (median),"[8]; isradipine 100 nM (Fig. 4a legend), VH −50 mV",92%
same,percentage inhibition of CaV1.3 peak currents (median),"[8]; isradipine 100 nM (Fig. 4a legend), VH −80 mV",43%
same,inhibition at 5 µM,[9],92%
same,inhibition at 5 µM,[10],93%
same,inhibition at 5 µM,[11],95%
same,inhibition at 5 µM,[12]; read-out: percent inhibition of evoked currents (median),72%
same,inhibition at 5 µM,[14],88%
same,reinstatement of alcohol- and cocaine-seeking,[15],disrupt
same,percent inhibition of evoked currents (median),[18]; 5 μM isradipine,85%
same,inhibition at 5 µM,[19],95%
same,inhibition at 5 µM,[24],78%
same,inhibition at 5 µM,[21],94%
same,percent inhibition of evoked currents (median),[22]; 5 μM isradipine,1%
